Measurements from different studies.
Compare with care: the assays were run in different laboratories.
Target: Serine/threonine-protein kinase pim-3 (PIM3, Homo sapiens, UniProt Q86V86)

O=C1CCc2cc(Nc3cc(OC4CCOCC4)c([N+](=O)[O-])cc3Cl)ccc2N1
remaining binding (cell-free assay, competition with immobilised ligand; 1 µM): 100%

C[C@@H]1CCN(c2nccc(-c3cnn4ncccc34)n2)C1
remaining binding (binding; 1 µM): 92%

CNC(=O)[C@@H]1CC[C@@H](n2c(-c3ccc4cnccc4c3)nc3ccc(C(=O)NCc4cccc(C(N)=O)c4)cc32)C1
remaining binding (binding, competition with immobilised ligand; 1 µM): 100%

CN(C)c1nccc(-c2cnn3ncccc23)n1
remaining binding (binding; 1 µM): 56%

C[C@@H](c1ccc(-n2cnc3c(N)ncnc32)cc1)N1CCc2nn(C)c(Cc3ccccc3)c2C1=O
remaining binding (binding, competition with immobilised ligand; 0.1 µM): 90%

CN(C)c1nccc(-c2cnc3ncccn23)n1
remaining binding (binding; 1 µM): 88%

O=C(NCCCN1CCOCC1)c1ccc(Nc2ncc(Cl)c(-c3ccc(Cl)s3)n2)cc1
remaining binding (binding, competition with immobilised ligand; 1 µM): 100%

CO[C@H]1CC[C@H](CNc2ccc(S(=O)(=O)NC(=O)c3ccc(N4CCN(CC5=C(c6ccc(Cl)cc6)CC(C)(C)CC5)CC4)cc3Oc3cnc4[nH]ccc4c3)cc2[N+](=O)[O-])CC1
remaining binding (cell-free assay, competition with immobilised ligand; 1 µM): 74%

C[C@@H]1CN(c2ccc3ncc(-c4ccc5[nH]nc(C6CC6)c5c4)n3n2)C[C@H](C)O1
remaining binding (binding, competition with immobilised ligand; 50 nM): 81%

COc1ncc2cc3ccccc3nc2c1C#N
remaining binding (cell-free assay, competition with immobilised ligand; 5 µM): 79%

O=C(c1ccc(Nc2ncc(Cl)c(-c3cc4ccccc4s3)n2)cc1)N1CCC(N2CCCC2)CC1
remaining binding (binding, competition with immobilised ligand; 1 µM): 75%

CC(=O)Nc1c(C(C)=O)c(=O)n(C)c2nc(-c3ccc(Cl)cc3Cl)c(-c3ccc(Cl)cc3)cc12
remaining binding (cell-free assay, competition with immobilised ligand; 1 µM): 100%

c1cncc(-c2cccc(Nc3nccc(NC4CCCCC4)n3)c2)c1
remaining binding (binding, competition with immobilised ligand; 10 µM): 71%

CCN1CCN(Cc2ccc(C(=O)Nc3ccc(C)c(Oc4ccc5c(c4)CC(=O)N5)c3)cc2C(F)(F)F)CC1
remaining binding (binding, competition with immobilised ligand; 1 µM): 100%

N[C@@H]1CCN(c2nccc(-c3cnn4ncccc34)n2)C1
remaining binding (binding; 1 µM): 100%

CCCOc1ccc([C@@H]2[C@@H](C(=O)O)[C@H](c3ccc4c(c3)OCO4)CN2CC(=O)Nc2c(CC)cccc2CC)cc1
remaining binding (cell-free assay, competition with immobilised ligand; 1 µM): 95%
